Measured values as given in ChEMBL document CHEMBL1139521, “Synthetic iminosugar derivatives as new potential immunosuppressive agents” (J Med Chem, 2005).

Columns and labels:
Assay type in all cases: functional
[1] = Inhibitory concentration against proliferation of mouse splenocytes was determined by measuring mitochondrial dehydrogenase activity using MTT assay
Procedure, shortened: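 Mouse splenocyte proliferation measured by a 72 h MTT assay, with mitochondrial dehydrogenase activity of surviving cells as read-out. Test agents were in acetate form. Cyclosporin A was included as a comparator. IC50 taken as the concentration giving 50% inhibition.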

Mus musculus [2] = species: Mus musculus; experiment: Effect on level of IL-4 secretion in mice splenocytes following treatment with 25 uM compound done for 72 hr at 37 degree C
Procedure, shortened: (§1)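 Mouse spleen cells stimulated with concanavalin A in the presence of 25 µM test agent (acetate form) at 37 °C, 5% CO2 for 72 h. Cytokine levels (IL-4 or IFN-γ) in the culture supernatant measured by mouse ELISA kit. Reduction expressed relative to control. Means ± SEM of at least three independent experiments.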

Mus musculus [3] = species: Mus musculus; experiment: Effect on level of IFN-gamma secretion splenocytes in mice following treatment with 25 uM compound done for 72 hr at 37 degree C; procedure, shortened: as §1

Structure (SMILES)	IC50 [1]	Reduction (Mus musculus [2])	Reduction (Mus musculus [3])
OC[C@H]1N[C@H](CO)[C@H](O)C(O)[C@H]1O (stereo not given in full)	519 µM	69.2%	75.89%
OC[C@@H]1N[C@@H](CO)[C@H](O)C(O)[C@H]1O (stereo not given in full)	272 µM	84.6%	51.6%
O=C(O)[C@H]1N[C@H](CO)[C@H](O)[C@H](O)[C@H]1O	340 µM	30.8%	31.2%
O=C(O)[C@H]1N[C@@H](CO)[C@H](O)[C@H](O)[C@H]1O	346 µM	92.3%	24.2%
OC[C@@H]1N[C@H](CO)[C@H](O)[C@@H](O)[C@H]1O	332 µM	92.3%	86.2%
